Usually EC50 stands for the concentration at which the effect is half-maximal.

In brackets after ≈: the same amount, converted by molar mass.

The species named for test [1] is Homo sapiens. The experiment in a line: In vitro inhibition of collagen-induced human platelet aggregation. The class given is functional, organism-based. An outline of the steps:
(§1)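 Human venous blood citrated with 10% v/v sodium citrate (3.8%); platelet-rich plasma spun at 300g, 10 min, 4 °C, used within 2 h. Compound in Me2SO (1% final) preincubated 10 min at room temperature; aggregation triggered by collagen 0.02 mg/mL final or ADP 0.85 μg/mL final; maximum rate read in Born aggregometer. EC50 from log dose–effect regression with 95% confidence limits.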

The species named for test [2] is Homo sapiens. Nature of the test: Relative activity (compared to acetylsalicylic acid) for in vitro inhibition of collagen-induced human platelet aggregation. The class given is functional.
Test [3] is filed under the species Homo sapiens. Nature of the test: In vitro inhibition of ADP-induced human platelet aggregation. The class given is functional. The conditions noted are these: Homo sapiens; read-out: EC50. Summed up: as §1
In test [4] the test system is Rattus norvegicus. The experiment in a line: In vitro hypotensive activity in anesthetized rats after intraperitoneal administration. The class given is functional. Conditions: ip, in the assay text read “In vivo” for “In vitro”. Summed up:
(§2)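 Male Sprague-Dawley rats, 230-280 g, urethane-anesthetized (ip); carotid arterial pressure recorded continuously by pressure transducer. Compounds given ip at 2 mL/kg. ED20, dose lowering mean carotid pressure by 20%, from log dose–effect regression; dihydralazine as reference.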

For test [5], the system named is Rattus norvegicus. Nature of the test: Activity relative to dihydralazine for in vitro hypotensive activity in anesthetized rats. The class given is functional. Conditions: in the assay text read “in vivo” for “in vitro”. Summed up:
as §2

The subject of test [6] is Rattus norvegicus. Nature of the test: Ex vivo inhibition of collagen-induced rat platelet aggregation after peroral administration. The class given is functional. Conditions: po. Summed up: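 Male Sprague-Dawley rats, 200-250 g, dosed orally, three rats per dose. Blood drawn by heart puncture under ether 1 h post-dose; platelet-rich plasma prepared by centrifugation; aggregation induced with collagen 0.02 mg/mL final, maximum rate read in Born aggregometer.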

Test [7] in a line: In vitro inhibition of collagen induced aggregation of human plateles and the ratio of ED33 to EC50 was reported. The class given is functional. An outline of the steps:
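Ratio of oral ED33 (male Sprague-Dawley rats, 3 per dose, blood taken 1 h post-dose, collagen-triggered aggregation) to in vitro EC50 (human citrated platelet-rich plasma, 10 min room-temperature preincubation in 1% Me2SO, collagen 0.02 mg/mL final, regression-derived).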

Test [8] is filed under the species Rattus norvegicus. The experiment in a line: Relative activity in rats based on acetylsalicylic acid. The class given is functional.

In the test filed under Homo sapiens [1], `COc1ccc2c(c1)c(CC(=O)O)c(C)n2C(=O)c1ccc(Cl)cc1` [INDOMETHACIN] showed an EC50 of 200 mg/L (≈ 559 µM). In addition, the Relative activity in the test listed under Homo sapiens [2] is recorded as 2.47.

Turning to `CCCCC(=O)Nc1ccc(C2=NNC(=O)CC2)cc1`, the EC50 in the test filed under Homo sapiens [3] turned out to be 2.64 mg/L (≈ 9.66 µM); in the test filed under Homo sapiens [1] (Homo sapiens, read-out: EC50) it was 3.34 mg/L (≈ 12.2 µM). The Relative activity in the test filed under Homo sapiens [2] was 148; in the test with Rattus norvegicus [5], 0.34. Also, the ED20 in the test on Rattus norvegicus [4] was 1 mg/kg.

In the case of `CC(=O)Nc1ccc(C2=NNC(=O)C(C)C2)cc1` (configuration not stated), the half-maximal effective concentration (EC50) was found to be 46.4 mg/L (≈ 189 µM) in the test listed under Homo sapiens [3] and 46.4 mg/L (≈ 189 µM) in the test filed under Homo sapiens [1] (Homo sapiens, read-out: EC50). Besides, the Relative activity in the test filed under Homo sapiens [2] is given as 11; with Rattus norvegicus [5], less than 0.34. Moreover, in the test with Rattus norvegicus [4], the ED20 was greater than 1 mg/kg.

In the case of `CCC(C)NCC(=O)Nc1ccc(C2=NNC(=O)CC2)cc1.Cl` (configuration not stated), the EC50 in the test filed under Homo sapiens [3] is roughly 21.5 mg/L; in the test filed under Homo sapiens [1] (Homo sapiens, read-out: EC50), roughly 21.5 mg/L. Besides, the Relative activity was roughly 23 in the test listed under Homo sapiens [2] and less than 0.34 in the test with Rattus norvegicus [5]. For the same compound, the ED20 in the test with Rattus norvegicus [4] was greater than 1 mg/kg.

Regarding `CC1CC(=O)NN=C1c1ccc(NC(=O)C(C)(C)CBr)cc1` (configuration not stated), the 50% effective concentration (EC50) in the test listed under Homo sapiens [3] was determined as 0.5 mg/L (≈ 1.37 µM). For the same compound, the figures for the Relative activity in the test listed under Homo sapiens [2], with Rattus norvegicus [5] and in the test listed under Rattus norvegicus [8] were 1123, 0.99 and 66.6, respectively. In addition, the ED20 in the test with Rattus norvegicus [4] was determined as 0.34 mg/kg. Moreover, in the test with Rattus norvegicus [6], the ED33 was 3.5 mg/kg. Further, the Ratio in test [7] is 8.

As to `CC(=O)Nc1ccc(C2=NN(C)C(=O)CC2)cc1`, the EC50 was greater than 46.4 mg/L in the test listed under Homo sapiens [3] and greater than 46.4 mg/L in the test listed under Homo sapiens [1] (Homo sapiens, read-out: EC50). For the same compound, the values for the Relative activity in the test listed under Homo sapiens [2] and in the test with Rattus norvegicus [5] were less than 11 and 0.34, respectively. For the same compound, in the test with Rattus norvegicus [4], the ED20 came out at 1 mg/kg.

With `CN1N=C(c2ccc(NC(=O)CCl)cc2)CCC1=O`, the 50% effective concentration (EC50) in the test filed under Homo sapiens [3] was greater than 46.4 mg/L; in the test filed under Homo sapiens [1] (Homo sapiens, read-out: EC50), greater than 46.4 mg/L. Also, the Relative activity in the test listed under Homo sapiens [2] was less than 11; in the test with Rattus norvegicus [5], less than 0.34. This compound also displayed an ED20 in the test on Rattus norvegicus [4] greater than 1 mg/kg.

With `CC1CC(=O)NN=C1c1ccc(NC(=O)C(C)(C)Br)cc1` (configuration not stated), the EC50 in the test filed under Homo sapiens [3] was found to be 0.33 mg/L (≈ 0.937 µM). Further, the ED20 in the test with Rattus norvegicus [4] is 2.93 mg/kg. The compound also returned an ED33 with Rattus norvegicus [6] of 3.49 mg/kg. The Ratio in test [7] was 3.9. In addition, the Relative activity in the test on Rattus norvegicus [5] came to 0.12; in the test filed under Rattus norvegicus [8] it was 66.8.

For `CCCC(=O)Nc1ccc(C2=NNC(=O)CC2)cc1`, the EC50 turned out to be 1.44 mg/L (≈ 5.55 µM) in the test filed under Homo sapiens [3] and 1.45 mg/L (≈ 5.59 µM) in the test filed under Homo sapiens [1] (Homo sapiens, read-out: EC50). For the same compound, the Relative activity in the test listed under Homo sapiens [2] came to 341; in the test on Rattus norvegicus [5], 0.74. For the same compound, the ED20 in the test with Rattus norvegicus [4] is 0.46 mg/kg.

With `CC(=O)Oc1ccccc1C(=O)O` [ASPIRIN], the 50% effective concentration (EC50) in the test filed under Homo sapiens [1] came out at 494 mg/L (≈ 2740 µM). Further, the Relative activity in the test listed under Homo sapiens [2] and with Rattus norvegicus [5] was 1 in each case. For the same compound, the ED33 in the test with Rattus norvegicus [6] is 233 mg/kg. In addition, the Ratio in test [7] was 0.47.

Turning to `O=CNc1ccc(C2=NNC(=O)CC2)cc1`, the concentration giving a half-maximal response (EC50) in the test filed under Homo sapiens [3] came out at 3.74 mg/L (≈ 17.2 µM); in the test listed under Homo sapiens [1] (Homo sapiens, read-out: EC50), 5.27 mg/L (≈ 24.3 µM). The Relative activity stood at 94 in the test filed under Homo sapiens [2] and 1.06 with Rattus norvegicus [5]. The ED20 in the test on Rattus norvegicus [4] is 0.32 mg/kg.

With `CC1CC(c2ccc(NC(=O)CCl)cc2)=NNC1=O` (configuration not stated), the EC50 in the test listed under Homo sapiens [3] turned out to be 21.9 mg/L (≈ 78.3 µM); in the test filed under Homo sapiens [1] (Homo sapiens, read-out: EC50), 6.31 mg/L (≈ 22.6 µM). The Relative activity in the test listed under Homo sapiens [2] is 78; in the test with Rattus norvegicus [5], less than 0.34. Further, the ED20 in the test on Rattus norvegicus [4] is greater than 1 mg/kg.

For `CCC(Br)C(=O)Nc1ccc(C2=NNC(=O)CC2C)cc1` (configuration not stated), the EC50 in the test filed under Homo sapiens [3] came out at 0.052 mg/L (≈ 0.148 µM). This compound also came in with an ED20 in the test on Rattus norvegicus [4] of 1.49 mg/kg. In addition, in the test with Rattus norvegicus [6], the ED33 worked out at 2.58 mg/kg. In addition, the Ratio in test [7] is 9.6. The Relative activity in the test with Rattus norvegicus [5] came out at 0.23; in the test filed under Rattus norvegicus [8] it was 90.3.

Take `CC(C)(CCl)C(=O)Nc1ccc(C2=NNC(=O)CC2)cc1`: the EC50 in the test filed under Homo sapiens [3] worked out at 11.4 mg/L (≈ 37 µM); in the test filed under Homo sapiens [1] (Homo sapiens, read-out: EC50), 9.24 mg/L (≈ 30 µM). Moreover, the Relative activity in the test filed under Homo sapiens [2] is reported as 54; with Rattus norvegicus [5], less than 0.34. Further, the ED20 with Rattus norvegicus [4] was greater than 1 mg/kg.

Take `CC(Cl)CC(=O)Nc1ccc(C2=NNC(=O)CC2C)cc1` (configuration not stated): the concentration for a half-maximal effect (EC50) was determined as 4.78 mg/L (≈ 15.5 µM) in the test filed under Homo sapiens [3] and 3.29 mg/L (≈ 10.7 µM) in the test listed under Homo sapiens [1] (Homo sapiens, read-out: EC50). The Relative activity in the test listed under Homo sapiens [2] stood at 150; with Rattus norvegicus [5] it was 1.81. Moreover, the ED20 in the test on Rattus norvegicus [4] amounted to 0.187 mg/kg.

With `CC1CC(=O)NN=C1c1ccc(NC(=O)CCl)cc1` (configuration not stated), in the test listed under Homo sapiens [3], the EC50 was determined as 0.15 mg/L (≈ 0.536 µM). The compound further registered an ED20 with Rattus norvegicus [4] of 0.15 mg/kg. The compound also registered an ED33 in the test with Rattus norvegicus [6] of 12.2 mg/kg. Further, the Ratio in test [7] is 111. Moreover, the Relative activity with Rattus norvegicus [5] came out at 2.25; in the test filed under Rattus norvegicus [8], 19.1.

For `CCC(Cl)C(=O)Nc1ccc(C2=NNC(=O)CC2)cc1` (configuration not stated), the EC50 in the test filed under Homo sapiens [3] amounted to 1.47 mg/L (≈ 5 µM); in the test listed under Homo sapiens [1] (Homo sapiens, read-out: EC50) it was 3.16 mg/L (≈ 10.8 µM). The Relative activity came to 156 in the test listed under Homo sapiens [2] and 0.91 in the test on Rattus norvegicus [5]. For the same compound, the ED20 in the test with Rattus norvegicus [4] turned out to be 0.37 mg/kg.

The values above are taken from ChEMBL document CHEMBL1122226, “6-Aryl-4,5-dihydro-3(2H)-pyridazinones. A new class of compounds with platelet aggregation inhibiting and hypotensive activities” (J Med Chem, 1983).
